Assay results taken from article PMC3064745 (Immunity, 2011).
pKd: −log10 of the molar value. Where two headings read alike, the source gives them in different places.

Columns and labels:
NKT cells [1] = assay: IFN-γ production by NKT cells, intracellular cytokine staining; format: cell-based, mouse; conditions: 100 ng/ml, 8h stimulation, ICS
Procedure, shortened: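 NKT-enriched thymocytes were cultured for 8h with Jα18−/− splenocytes pulsed with 100 ng/ml glycolipid, with GolgiStop for the last 4h. Cells were surface stained, fixed, permeabilised and stained with anti-IFN-γ. Readout was percent IFN-γ⁺ among α-GalCer-CD1d tetramer⁺ cells. Data representative of 4 experiments.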

Vβ7+ NKT cells = assay: Vβ usage of NKT cells after 3 days of in vitro proliferation; format: cell-based, mouse; conditions: Vβ usage by cell division peak
Procedure, shortened: (§1)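 Jα18−/− mouse splenocytes were pulsed overnight with glycolipid plus IL-2 (100 U/ml), then spun through FCS and resuspended to remove excess lipid. Thymocytes were NKT-enriched by complement depletion of anti-HSA/anti-CD8-labelled cells, cleared of dead cells by gradient, and labelled with CFSE […] for 10 min at 37C. Cells were co-cultured at 2:1 splenocytes:thymocytes for 72h.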

NKT cells [2] = format: cell-based, mouse; conditions: 3 d culture
Procedure, shortened: as §1

NKT cells [3] = assay: Cytokines in culture supernatant, cytometric bead array; format: cell-based, mouse; conditions: 100 ng/ml, 8h stimulation
mouse Vβ8.2 NKT TCR = mouse Vβ8.2 NKT TCR (Mus musculus, UniProt P11609+Z9CWY5XBV8); assay: Surface plasmon resonance of NKT TCR binding to CD1d-AGL complexes
Chain of mouse Vβ8.2 NKT TCR (P11609 whole entry, looked up, other chains not shown): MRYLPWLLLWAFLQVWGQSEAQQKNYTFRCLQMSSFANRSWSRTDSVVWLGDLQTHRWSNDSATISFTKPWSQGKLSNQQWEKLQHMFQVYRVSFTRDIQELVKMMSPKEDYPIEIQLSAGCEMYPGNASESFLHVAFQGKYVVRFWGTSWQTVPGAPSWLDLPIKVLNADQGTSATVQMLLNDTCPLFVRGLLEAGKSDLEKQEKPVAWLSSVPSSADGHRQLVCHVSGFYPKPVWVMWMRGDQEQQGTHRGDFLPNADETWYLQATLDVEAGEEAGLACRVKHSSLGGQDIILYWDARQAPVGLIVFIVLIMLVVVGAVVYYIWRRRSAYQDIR
Procedure, shortened: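 SPR used soluble mouse NKT TCR (Vα14-Jα18; Vβ8.2) injected over streptavidin-immobilised mouse CD1d loaded with glycolipid, with a reference cell of unloaded CD1d. KD was derived from equilibrium responses. Kinetic rate constants were also fitted, with t1/2 determined from the interactions.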

NKT cells [4] = conditions: ICS at 2 and 6 hours after in vivo challenge, compared to α-GalCer; ref Sullivan et al 2010; cited from earlier work
[5] = Serum cytokines after in vivo treatment; conditions: 20h after in vivo treatment, compared to C20:2 and OCH

SMILES | IFN-γ producing NKT cells (NKT cells [1]) | bias toward Vβ7 proliferation (Vβ7+ NKT cells) | NKT cell proliferation (NKT cells [2]; 1 ng/ml glycolipid) | NKT cell proliferation (NKT cells [2]; 100 ng/ml glycolipid) | Th2 bias of cytokine production (NKT cells [3]) | other results
CCCCCCCCCCCCCCCCCCCCCCCCCC(=O)N[C@@H](CO[C@H]1O[C@H](CO)C[C@H](O)[C@H]1O)[C@H](O)CCCCCCCCCCCCCCC [4′,4″-deoxy-α-GalCer] | less potent inducers of IFN-γ production | showed a Vβ7 bias | – | – | – | –
CCCCCCCCCCCCCCCCCCCCCCCCCC(=O)N[C@@H](CO[C@H]1O[C@H](CO)C[C@H](O)[C@H]1O)[C@H](O)[C@H](O)CCCCCCCCCCCCCC [4′-deoxy-α-GalCer] | less potent inducers of IFN-γ production | showed a Vβ7 bias | – | – | – | –
CCCCC/C=C\C/C=C\CCCCCCCCCC(=O)N[C@@H](CO[C@H]1O[C@H](CO)[C@H](O)[C@H](O)[C@H]1O)[C@H](O)[C@H](O)CCCCCCCCCCCCCC [C20:2] | highest percentages of IFN-γ producing NKT cells | – | barely induced NKT cell proliferation | able to induce proliferation | not apparent | –
CCCCCCCCCCCCCCCCCCCCCCCC(=O)N[C@@H](COC1OC(CO)C(O)C(O)C1O)[C@H](O)[C@H](O)CCCCC (stereo partly shown) [OCH, reference compound] | highest percentages of IFN-γ producing NKT cells | loss of Vβ7^+ NKT cells with each progressive division cycle | consistently weaker in comparison to the non-truncated AGLs | – | not apparent | t1/2 life of the interaction, comparison in words (mouse Vβ8.2 NKT TCR): markedly longer half life when compared to that of the 3′,4″-deoxy AGL; affinity relative to the NKT TCR-CD1d-α-GalCer interaction (mouse Vβ8.2 NKT TCR; compared with the α-GalCer positive control): approximately 20%; effect on kinetic rate constants (ka, kd) (mouse Vβ8.2 NKT TCR; compared with α-GalCer, in words): impacted negatively on the association constant; Th2 bias of NKT cell cytokine production (NKT cells [4]): fails to reveal a Th2 bias
CCCCCCCCCCCCCCCCCCCCCCCCCC(=O)N[C@@H](CO[C@H]1O[C@H](CO)[C@H](O)[C@H](O)[C@H]1O)[C@H](O)[C@H](O)CCCCCCCCCCCCCC [α-GalCer, α-galactosylceramide] | highest percentages of IFN-γ producing NKT cells | – | – | – | – | pKd (mouse Vβ8.2 NKT TCR): ~7.23; t1/2 life of the interaction (mouse Vβ8.2 NKT TCR; NKT TCR-CD1d-glycolipid interaction): approximately 20 s; serum IFN-γ response [5]: more sustained IFN-γ response at 20h
CCCCC/C=C\C/C=C\CCCCCCCCCC(=O)N[C@@H](CO[C@H]1O[C@H](CO)[C@@H](O)[C@H](O)[C@H]1O)[C@H](O)[C@H](O)CCCCCCCCCCCCCC [α-GlcCer (C20:2)] | least IFN-γ production of all | showed a Vβ7 bias | barely induced NKT cell proliferation | able to induce proliferation | – | bias toward Vβ7 proliferation (Vβ7+ NKT cells; listed as α-GlcCer): progressively enriched with each division cycle
